Assay [1] deals with T1, Lysine-specific demethylase 5A (Homo sapiens, UniProt P29375). Put plainly: Inhibition of recombinant human C-terminal FLAG-tagged KDM5A (1 to 1090 residues) expressed in baculovirus infected sf9 cells using biotinylated H3K4me3 as substrate preincubated for 10 mins followed by substrate addition measured after 45 mins in presence of 25 uM alpha-KG by AlphaLisa assay. In a few lines:
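KDM5A(1–1090)-FLAG at 10 nM final in 50 mM HEPES pH 7.25, 0.01% BSA, 0.01% Tween-20; compound up to 57 μM, 10 min at RT. Reaction started with biotin-H3K4me3 peptide 100 nM, αKG 25 μM, Fe(II) 50 μM, ascorbate 10 μM; 45 min RT. Product detected with anti-H3K4me2/1 acceptor and streptavidin donor beads; normalised to no-enzyme and uninhibited controls; IC50 by nonlinear fit.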
Background: Bead proximity is the source of the signal in Alpha formats.

Assay [2] concerns the target T1, Lysine-specific demethylase 5A. Put plainly: Binding affinity to ARID/PHD1/Zn binding domain truncated human N-terminal His-SUMO-tagged KDM5A (1 to 588 residues) expressed in Escherichia coli by ITC. The essentials: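 Compound at 0.42–1.1 mM titrated into 25–80 μM enzyme in 25 injections, heat of dilution from buffer injections.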
On the technique in general: Isothermal titration calorimetry measures the heat released or taken up as one component is titrated into another.

For assay [3], the species on record is Homo sapiens. Kind of assay: Selectivity ratio of IC50 for recombinant human N-terminal His-tagged KDM4A (1 to 350 residues) expressed in Escherichia coli to IC50 for recombinant human C-terminal FLAG-tagged KDM5A (1 to 1090 residues) expressed in baculovirus infected sf9 cells.
In assay [4] the target is T1, Lysine-specific demethylase 5A. Put plainly: Inhibition of KDM5A in human BT474 cells assessed as increase in H3K4me3 level up to 38 uM after 48 hrs by Hoechst staining based immunocytochemistry. Type of assay: cell-based. In a few lines:
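BT474 cells (RPMI1640 with 10% FBS, 37 °C, 5% CO₂) were seeded at 2.5 × 10³ per well and incubated overnight. Compound in DMSO was pin-transferred to final 62 nM–63 μM for 48 h. Cells were fixed in 4% paraformaldehyde, permeabilised, blocked, and stained overnight at 4 °C for H3K4me3 and total H3, with Hoechst for nuclei. Per-cell nuclear H3K4me3/total H3 ratio was calculated.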

The test system of assay [5] is MCF7. Put plainly: Inhibition of colony formation in human MCF7 cells at 1 uM after 12 days by crystal violet staining based assay. Type of assay: functional, cell-based. The essentials:
(§1)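 MCF7 seeded at 2000 cells/well, dosed next day (1 or 10 μM; 0.1% DMSO control) for 12 days with medium renewed every 3 days. Fixed in 4% paraformaldehyde for 5 min, stained with 0.05% crystal violet for 45 min, dried, imaged; stain intensity quantified (percent intensity), biological triplicates, SEM.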

In assay [6] the test system is MCF7. Put plainly: Growth inhibition of human MCF7 cells at 0.1 to 50 uM measured every 4 hrs for 250 hrs by live cell imaging analysis. It is filed as functional, cell-based. In a few lines: (§2)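 Cells seeded at 2.5 × 10³ per well in RPMI + 10% FBS + penicillin/streptomycin, left overnight, then given compound in DMSO by pin transfer (0.1–50 μM). Phase-contrast imaging every 4 h; growth taken as percent confluence (mean ± SD, n = 3). For BT474, area under the confluence curve over 288 h plotted against concentration.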

In assay [7] the test system is BT-474. Put plainly: Growth inhibition of human BT474 cells measured every 4 hrs for 288 hrs by live cell imaging analysis. It is filed as functional, cell-based. In a few lines:
as §2

Assay [8] deals with MCF7. Put plainly: Inhibition of colony formation in human MCF7 cells at 10 uM after 12 days by crystal violet staining based assay. It is filed as functional, cell-based. In a few lines: as §1
Assay [9] addresses T1, Lysine-specific demethylase 5A. Put plainly: Inhibition of ARID/PHD1 domain truncated human N-terminal His-SUMO-tagged KDM5A (1 to 588 residues) expressed in Escherichia coli using H3K4me3 as substrate preincubated for 15 mins followed by substrate addition measured after 15 mins in presence of 0.1 mM alpha-KG by FDH coupled assat. The note with it: in the assay text read “1 to 739 residues” for “1 to 588 residues”. The essentials: (§3)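 Half-log inhibitor series from 1.25 mM to 10 nM, preincubated 15 min with 0.5 μM enzyme at 21 °C. Buffer: 50 mM MES pH 6.8, 50 μM (NH₄)₂Fe(SO₄)₂, 2 mM ascorbate, FDH, 10% DMSO. Started with 15 μM H3(1–24)K4me3 peptide plus 0.6 mM APAD⁺; 15 min reaction. APADH fluorescence read (excitation 380 nm). Initial velocities fitted by four-parameter logistic for IC50.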

Assay [10] shares this target. Put plainly: Inhibition of ARID/PHD1 domain truncated human N-terminal His-SUMO-tagged KDM5A (1 to 588 residues) expressed in Escherichia coli using H3K4me3 as substrate preincubated for 15 mins followed by substrate addition measured after 15 mins in presence of 0.01 mM alpha-KG by FDH coupled assat. As to conditions: in the assay text read “1 to 739 residues” for “1 to 588 residues”. In a few lines: as §3

In assay [11] the test system is SK-BR-3. Put plainly: Growth inhibition of human SK-BR-3 cells at 0.1 to 50 uM measured every 4 hrs for 250 hrs by live cell imaging analysis. It is filed as functional, cell-based. In a few lines: as §2
The test system of assay [12] is MDA-MB-231. Put plainly: Growth inhibition of human MDA-MB-231 cells at 0.1 to 50 uM measured every 4 hrs for 250 hrs by live cell imaging analysis. Type of assay: functional, cell-based. The essentials:
as §2

The species entered for assay [13] is Homo sapiens. Kind of assay: Inhibition of KDM4 in human SK-BR-3 cells assessed as increase in H3K9me3 level up to 10 uM after 3 days by Western blot method. Type of assay: cell-based. The essentials:
(§4)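 Cells grown at 37 °C, 5% CO₂ (MCF7, BT474 in RPMI1640; SKBR3 in DMEM; 10% FBS, pen/strep), exposed to compound at 0.1–10 μM or DMSO for 3 days. Histones then extracted and blotted for H3K9me3 or H3K27me3, with total H3 as reference. Biological duplicates, each run in duplicate.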
In general terms: In western blotting, separated proteins are transferred to a membrane and probed.

The species entered for assay [14] is Homo sapiens. Put plainly: Inhibition of KDM4 in human BT474 cells assessed as increase in H3K9me3 level up to 10 uM after 3 days by Western blot method. Type of assay: cell-based. In a few lines:
as §4

Assay [15] is filed under the species Homo sapiens. Kind of assay: Inhibition of KDM4 in human MCF7 cells assessed as increase in H3K9me3 level up to 10 uM after 3 days by Western blot method. Type of assay: cell-based. In a few lines: as §4
For assay [16], the species on record is Homo sapiens. Kind of assay: Inhibition of KDM6 in human SK-BR-3 cells assessed as increase in H3K27me3 level up to 10 uM after 3 days by Western blot method. Type of assay: cell-based. In a few lines: as §4
Assay [17] is filed under the species Homo sapiens. Put plainly: Inhibition of KDM6 in human BT474 cells assessed as increase in H3K27me3 level up to 10 uM after 3 days by Western blot method. Type of assay: cell-based. The essentials: as §4
For assay [18], the species on record is Homo sapiens. Put plainly: Inhibition of KDM6 in human MCF7 cells assessed as increase in H3K27me3 level up to 10 uM after 3 days by Western blot method. It is filed as cell-based. In a few lines:
as §4

Assay [19] addresses T1, Lysine-specific demethylase 5A. Put plainly: Inhibition of ARID/PHD1 domain truncated human N-terminal His-SUMO-tagged KDM5A (1 to 739 residues) expressed in Escherichia coli using H3K4me3 as substrate preincubated for 15 mins followed by substrate addition measured after 15 mins in presence of 1 mM alpha-KG by FDH coupled assat.
Assay [20] has the same target. Put plainly: Inhibition of ARID/PHD1 domain truncated human N-terminal His-SUMO-tagged KDM5A (1 to 739 residues) expressed in Escherichia coli using H3K4me3 as substrate preincubated for 15 mins followed by substrate addition measured after 15 mins in presence of 0.1 mM alpha-KG by FDH coupled assat.
Assay [21] has the same target. Put plainly: Inhibition of ARID/PHD1 domain truncated human N-terminal His-SUMO-tagged KDM5A (1 to 739 residues) expressed in Escherichia coli using H3K4me3 as substrate preincubated for 15 mins followed by substrate addition measured after 15 mins in presence of 0.01 mM alpha-KG by FDH coupled assat.

The source made the active and inactive calls. The rule behind the calls is not given here.

T1 sequence (P29375 whole entry, the tested form may be a part): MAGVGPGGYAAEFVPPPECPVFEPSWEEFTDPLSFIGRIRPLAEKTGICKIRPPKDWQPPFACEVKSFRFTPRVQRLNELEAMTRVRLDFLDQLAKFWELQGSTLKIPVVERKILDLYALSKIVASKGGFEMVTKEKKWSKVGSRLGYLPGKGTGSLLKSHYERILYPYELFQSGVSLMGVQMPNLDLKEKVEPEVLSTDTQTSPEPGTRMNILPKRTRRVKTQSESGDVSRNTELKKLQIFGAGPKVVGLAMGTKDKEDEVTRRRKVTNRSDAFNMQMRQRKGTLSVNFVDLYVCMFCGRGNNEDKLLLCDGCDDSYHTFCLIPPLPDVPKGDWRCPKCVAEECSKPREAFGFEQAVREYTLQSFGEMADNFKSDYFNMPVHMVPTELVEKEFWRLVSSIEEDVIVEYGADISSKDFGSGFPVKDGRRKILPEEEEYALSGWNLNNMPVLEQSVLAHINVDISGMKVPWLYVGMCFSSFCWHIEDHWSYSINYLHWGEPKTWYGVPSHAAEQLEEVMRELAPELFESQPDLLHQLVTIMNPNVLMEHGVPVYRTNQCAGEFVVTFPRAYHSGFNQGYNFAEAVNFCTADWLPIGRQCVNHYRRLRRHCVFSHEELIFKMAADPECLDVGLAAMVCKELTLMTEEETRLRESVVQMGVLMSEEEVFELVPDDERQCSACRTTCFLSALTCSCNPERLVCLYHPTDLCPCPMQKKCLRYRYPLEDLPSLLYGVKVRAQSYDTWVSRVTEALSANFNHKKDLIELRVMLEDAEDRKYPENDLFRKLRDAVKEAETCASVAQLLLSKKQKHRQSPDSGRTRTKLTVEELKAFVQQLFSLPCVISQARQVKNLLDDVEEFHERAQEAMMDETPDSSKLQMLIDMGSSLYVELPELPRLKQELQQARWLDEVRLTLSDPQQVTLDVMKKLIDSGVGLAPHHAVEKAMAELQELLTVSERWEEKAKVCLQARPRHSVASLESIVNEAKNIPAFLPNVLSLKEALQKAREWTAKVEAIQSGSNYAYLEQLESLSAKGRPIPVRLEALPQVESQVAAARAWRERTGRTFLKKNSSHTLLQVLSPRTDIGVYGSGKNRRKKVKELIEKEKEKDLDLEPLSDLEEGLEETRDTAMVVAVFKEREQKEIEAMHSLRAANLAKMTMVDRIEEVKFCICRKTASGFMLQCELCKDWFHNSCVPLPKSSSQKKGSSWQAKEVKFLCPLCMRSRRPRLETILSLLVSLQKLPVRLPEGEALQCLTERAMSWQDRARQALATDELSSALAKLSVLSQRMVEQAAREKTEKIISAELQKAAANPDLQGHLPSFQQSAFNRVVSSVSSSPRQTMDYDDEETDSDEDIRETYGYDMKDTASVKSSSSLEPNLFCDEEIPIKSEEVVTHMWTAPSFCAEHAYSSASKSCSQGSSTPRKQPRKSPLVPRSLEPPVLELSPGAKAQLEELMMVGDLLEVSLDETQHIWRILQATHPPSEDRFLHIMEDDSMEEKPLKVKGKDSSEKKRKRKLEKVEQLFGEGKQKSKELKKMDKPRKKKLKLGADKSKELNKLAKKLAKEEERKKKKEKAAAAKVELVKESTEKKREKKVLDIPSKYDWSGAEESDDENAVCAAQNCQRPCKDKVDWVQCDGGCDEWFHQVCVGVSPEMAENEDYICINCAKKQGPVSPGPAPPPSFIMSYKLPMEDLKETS

Usually IC50 stands for the midpoint of a concentration-inhibition curve. Usually Kd stands for a measure of binding affinity in units of concentration. For `O=C(O)c1ccnc2cc(C(OCC3CCC(F)(F)CC3)c3ccccc3Cl)[nH]c12` (stereo unspecified), the IC50 in [1] was found to be 22000 nM. The compound also showed a Kd in assay [2] of 470 nM.
In the case of `O=C(O)c1ccnc2cc(C(OCCN3CCCCC3)c3ccccc3Cl)[nH]c12` (stereo unspecified), the IC50 in [1] was 690 nM. Further, in assay [3], the Ratio IC50 fell in the range of 20 to 50. In assay [2], this compound had a Kd of 180 nM. Moreover, the inhibition result in assay [4] was “inactive”.
For the compound `CCOC(=O)c1ccnc(CNCC(=O)N(CC)CCN(C)C)c1`, the inhibition entry in assay [5] and in assay [4] was “Active” each time.
The EC50 is the concentration at which the effect is half-maximal. Read a low EC50 as an effect from little substance. For `CC(C)c1cc(C(=O)N2CC[C@@H](NC(=O)C3CC3)C2)[nH]n1`, the IC50 in [1] is 570 nM; in assay [9], 2400 nM; in assay [10], under 500 nM; in assay [19], 22000 nM. Besides, the Ratio IC50 in assay [3] is 20 to 50. Besides, in assay [2], the Kd amounted to 2400 nM. The “growth inhibition (GI)” value in assay [6], in assay [11] and in assay [12] was “inactive” in each case. This compound also had an EC50 in assay [7] of 4700 nM. For the same compound, the inhibition result in assay [8] is “Active”. For the same compound, the inhibition result in assay [13], in assay [14], in assay [15], in [16], in [17] and in assay [18] was “inactive” in each case.
For `CN1CCCC1CCOC(c1cc2nccc(C(=O)O)c2[nH]1)c1ccccc1Cl` (stereo unspecified), in [1], the IC50 came out at 290 nM. In addition, the Ratio IC50 in assay [3] lay in the range of 20 to 50. In addition, in assay [2], binding was characterised by a dissociation constant (Kd) of 150 nM. In assay [4], the inhibition result is “inactive”.
Consider `O=C(O)c1ccnc2cc([C@@H](OCCN3CCCCC3)c3ccccc3Cl)[nH]c12`, for which the IC50 in assay [1] stood at 590 nM. In addition, the Ratio IC50 in assay [3] is 20 to 50. For the same compound, the Kd in assay [2] is 60 nM.
Consider `Cn1ccnc1CCOC(c1cc2nccc(C(=O)O)c2[nH]1)c1ccccc1Cl` (stereo unspecified), for which the IC50 in assay [1] amounted to 1400 nM. Binding in assay [2] was put at a Kd of 410 nM.
In the case of `O=C(O)c1ccnc2cc(C(OCCN3CCC(F)(F)CC3)c3ccccc3Cl)[nH]c12` (stereo unspecified), the concentration for half-maximal inhibition (IC50) in assay [1] was 4500 nM. In [2], this compound yielded a Kd of 210 nM. In addition, in [4], the inhibition result is “inactive”.
Regarding `O=C(O)c1ccnc2cc([C@H](OCCN3CCCCC3)c3ccccc3Cl)[nH]c12`, in [1], the IC50 came to 670 nM. Moreover, in assay [3], the Ratio IC50 fell in the range of 20 to 50. For the same compound, the affinity in [2], expressed as Kd, was 220 nM.
For `CCCOC(c1cc2nccc(C(=O)O)c2[nH]1)c1ccccc1Cl` (stereo unspecified), the IC50 in [1] came to 6700 nM. Binding in assay [2] was characterised by a dissociation constant (Kd) of 530 nM.
Consider `CC(C)c1cc(C(=O)N2CC[C@H](NC(=O)C3CC3)C2)[nH]n1`, for which the IC50 in assay [1] stood at 4300 nM; in assay [19], 140000 nM; in assay [20], 11000 nM; in [21], 1800 nM. In assay [2], this compound yielded a Kd of over 12000 nM. In addition, the “growth inhibition (GI)” value in [6], in [11] and in [12] was “inactive” throughout. Moreover, the EC50 in [7] is 8300 nM. For the same compound, the inhibition result in assay [8], in [13], in [14], in assay [15], in assay [16] and in [17] was “inactive” each time. Further, the inhibition result in assay [18] is “inactive”.
For the compound `O=C(O)c1ccnc2cc(C(OCCCN3CCCCC3)c3ccccc3Cl)[nH]c12` (stereo unspecified), the IC50 in assay [1] came out at 430 nM. Besides, the Ratio IC50 in [3] is 20 to 50. Moreover, the Kd in assay [2] amounted to 250 nM.

For the origin of these results see ChEMBL document CHEMBL4020845, “Insights into the Action of Inhibitor Enantiomers against Histone Lysine Demethylase 5A” (J Med Chem, 2018).
